The values that follow come from ChEMBL document CHEMBL1143847, “Competitive inhibitors of the CphA metallo-beta-lactamase from Aeromonas hydrophila” (Antimicrob Agents Chemother, 2007).

For assay [1], the target named is T1, Beta-lactamase (Aeromonas hydrophila, UniProt Q44079). As to the kind of experiment: Inhibition of Aeromonas hydrophila beta lactamase CphA by competitive inhibition assay.
The target of assay [2] is T1, Beta-lactamase. Description: Inhibition of Aeromonas hydrophila beta lactamase CphA at pH 7.0.
Assay [3] deals with T1, Beta-lactamase. Description: Inhibition of Aeromonas hydrophila beta lactamase CphA at pH 9.0.
Assay [4] in a line: Inhibition of Aeromonas hydrophila beta lactamase CphA N116H-N220G mutant by competitive inhibition assay. The procedure, abridged:
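Purified double-mutant enzyme (0.03–0.7 nM) in 20 mM HEPES pH 7.0 with 20 μg/ml BSA. Imipenem was varied 20–200 μM at three inhibitor concentrations and without inhibitor, with no preincubation, at 30°C. Initial rates were Hanes-linearized to give the competitive Ki. The dizinc form was run separately with cefotaxime in 20 mM cacodylate pH 6.5, BSA, 100 μM ZnCl2.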

In assay [5] the target is T1, Beta-lactamase. As to the kind of experiment: Inhibition of Aeromonas hydrophila beta lactamase CphA at pH 10.0.
In assay [6] the target is T1, Beta-lactamase. Description: Inhibition of Aeromonas hydrophila beta lactamase CphA at pH 8.0.

T1 sequence (Q44079 whole entry): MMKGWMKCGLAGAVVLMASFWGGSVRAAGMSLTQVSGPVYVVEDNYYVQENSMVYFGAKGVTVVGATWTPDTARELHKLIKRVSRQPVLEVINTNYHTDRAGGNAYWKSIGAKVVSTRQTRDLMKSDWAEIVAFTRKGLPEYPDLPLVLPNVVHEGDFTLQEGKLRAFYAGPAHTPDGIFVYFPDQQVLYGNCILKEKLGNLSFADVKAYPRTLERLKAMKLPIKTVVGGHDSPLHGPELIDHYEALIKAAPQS

`O=C(O)c1ccncc1C(=O)O`: in assay [1], the Ki stood at 1100 µM.

With `O=C(O)c1ccccn1` [2-PICOLINIC ACID], the Ki in assay [2] was determined as 46 µM; in assay [3], 440 µM; in assay [4], 13 µM; in assay [5], 1100 µM; in assay [6] it was 76 µM; in assay [1], 5.7 µM.

`O=C(O)c1ccc(C(=O)O)nc1` [PYRIDINE-2,5-DICARBOXYLIC ACID]: the Ki in assay [1] stood at 420 µM.

With `O=C(O)c1cccnc1C(=O)O` [QUINOLINIC ACID], the Ki in assay [1] was determined as 200 µM.
